The text below walks through data of ChEMBL document CHEMBL4373718, “Germacrane Sesquiterpenoids as a New Type of Anticardiac Fibrosis Agent Targeting Transforming Growth Factor β Type I Receptor” (J Med Chem, 2019).

For assay [1], the target named is T1, TGF-beta receptor type-1 (Rattus norvegicus) (UniProt P80204).
T1 sequence (whole entry): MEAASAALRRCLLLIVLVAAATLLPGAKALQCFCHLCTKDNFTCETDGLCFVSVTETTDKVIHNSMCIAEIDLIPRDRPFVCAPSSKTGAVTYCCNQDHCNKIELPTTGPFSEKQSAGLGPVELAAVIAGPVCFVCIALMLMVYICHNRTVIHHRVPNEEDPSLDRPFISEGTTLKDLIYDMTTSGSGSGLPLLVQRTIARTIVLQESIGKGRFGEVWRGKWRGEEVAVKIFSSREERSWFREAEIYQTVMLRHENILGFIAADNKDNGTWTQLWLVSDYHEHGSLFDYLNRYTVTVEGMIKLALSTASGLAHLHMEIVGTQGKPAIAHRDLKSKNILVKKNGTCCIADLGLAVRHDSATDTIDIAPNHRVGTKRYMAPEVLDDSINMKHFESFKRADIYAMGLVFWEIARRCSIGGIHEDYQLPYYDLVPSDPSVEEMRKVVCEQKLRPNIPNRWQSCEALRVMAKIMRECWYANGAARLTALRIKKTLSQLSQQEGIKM
In words: Inhibition of TGFbeta1 receptor in TGFbeta1-stimulated Sprague-Dawley rat cardiac fibroblasts assessed as reduction in fibronectin expression at 10 uM measured after 12 hrs by Western blot analysis relative to control. The gist of the method: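 Primary rat cardiac fibroblasts (passages 2–4, 3×10^5 per well) treated with compound plus 10 ng/mL TGFβ1 for 12 h; tested at 2.5, 5 and 10 µM. Lysates run on 10% SDS-PAGE (30 µg protein), probed for FN, α-SMA and collagen I/III, and quantified by densitometry against GAPDH. N=3 independent experiments.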
In general terms: In western blotting, separated proteins are transferred to a membrane and probed.

Assay [2] concerns the target T1, TGF-beta receptor type-1 (Rattus norvegicus). In words: Inhibition of TGFbeta1 receptor in TGFbeta1-stimulated Sprague-Dawley rat cardiac fibroblasts assessed as reduction in fibronectin expression at 50 uM measured after 12 hrs by Western blot analysis. In short, it runs like this: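 Screen in primary rat cardiac fibroblasts: compounds at 50 µM or 10 µM given with 10 ng/mL TGFβ1 for 12 h. FN measured by Western blot with GAPDH loading control and densitometry. N=3 independent experiments.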

Assay [3] shares this target. The assay can be described thus: Inhibition of TGFbeta1 receptor in TGFbeta1-stimulated Sprague-Dawley rat cardiac fibroblasts assessed as reduction in alpha-SMA expression at 2 mM measured after 12 hrs by Western blot analysis.
For assay [4] the target is unchanged. The assay can be described thus: Inhibition of TGFbeta1 receptor in TGFbeta1-stimulated Sprague-Dawley rat cardiac fibroblasts assessed as reduction in fibronectin expression at 2 mM measured after 12 hrs by Western blot analysis.
For assay [5] the target is unchanged. In words: Inhibition of TGFbeta1 receptor in TGFbeta1-stimulated Sprague-Dawley rat cardiac fibroblasts assessed as reduction in collagen 1 expression at 2 mM measured after 12 hrs by Western blot analysis.
Assay [6] shares this target. The assay can be described thus: Inhibition of TGFbeta1 receptor in TGFbeta1-stimulated Sprague-Dawley rat cardiac fibroblasts assessed as reduction in collagen 3 expression at 2 mM measured after 12 hrs by Western blot analysis.

Activity calls are given as the source filed them. The rule behind the calls is not given here.

For `C=C(C)[C@@H]1C[C@@H](N2CCCC2)/C(C)=C/CCC2=C[C@@H]1OC2=O`, the “fibronectin reduction verdict (active/not active)” value in assay [1] is “inactive”. The “fibronectin reduction (active/not active)” value in assay [2] was “inactive”.
`C=C(C)[C@@H]1C/C=C(\C)[C@H](O)CCC2=C[C@@H]1OC2=O`: the “fibronectin reduction (active/not active)” value in assay [2] was “Active”.
As to `C=C(C)[C@@H]1C[C@@H](O)/C(C)=C/CCC2=C[C@@H]1OC2=O`, the “fibronectin reduction verdict (active/not active)” value in assay [1] was “Active”. In assay [2], the “fibronectin reduction (active/not active)” value is “Active”.
For `C=C(C)[C@@H]1C/C=C(\C)[C@@H](O)CCC2=C[C@@H]1OC2=O`, the “fibronectin reduction (active/not active)” value in assay [2] was “Active”.
As to `C=C(C)[C@@H]1CC[C@]2(C)O[C@@H]2CCC2=C[C@@H]1OC2=O`, in assay [2], the “fibronectin reduction (active/not active)” value was “Active”.
For `C=C(C)[C@@H]1C/C=C(\C)[C@H](OC(=O)c2ccc([N+](=O)[O-])cc2)CCC2=C[C@@H]1OC2=O`, the “fibronectin reduction verdict (active/not active)” value in assay [1] is “Active”. In addition, the “fibronectin reduction (active/not active)” value in assay [2] is “Active”.
As for `C=C(C)[C@@H]1C/C=C(\C)[C@H](OCC)CCC2=C[C@@H]1OC2=O`, the “fibronectin reduction (active/not active)” value in assay [2] was “Active”.
As to `C=C(C)[C@@H]1C/C=C(C)/C(=N\OC(=O)c2ccco2)CCC2=C[C@@H]1OC2=O`, the “fibronectin reduction verdict (active/not active)” value in assay [1] was “inactive”. Also, in assay [2], the “fibronectin reduction (active/not active)” value was “inactive”.
For `C=C(C)[C@@H]1C/C=C(\C)[C@H](OC(=O)c2cccnc2Cl)CCC2=C[C@@H]1OC2=O`, in assay [1], the “fibronectin reduction verdict (active/not active)” value was “Active”. Besides, the “fibronectin reduction (active/not active)” value in assay [2] was “Active”.
Take `C=C(C)[C@@H]1CC/C(C)=C/CCC2=C[C@@H]1OC2=O`: the “fibronectin reduction (active/not active)” value in assay [2] was “Active”.
As to `C=C(C)[C@@H]1C[C@@H](N2CCCCC2)/C(C)=C/CCC2=C[C@@H]1OC2=O`, the “fibronectin reduction verdict (active/not active)” value in assay [1] is “inactive”. Besides, the “fibronectin reduction (active/not active)” value in assay [2] was “inactive”.
For the compound `C=C(C)[C@@H]1C/C=C(\C)[C@H](Br)CCC2=C[C@@H]1OC2=O`, in assay [1], the “fibronectin reduction verdict (active/not active)” value was “Active”. Further, the “fibronectin reduction (active/not active)” value in assay [2] is “Active”.
In the case of `C=C(C)[C@@H]1C/C=C(\C)[C@H](OC(C)=O)CCC2=C[C@@H]1OC2=O`, the “fibronectin reduction (active/not active)” value in assay [2] is “Active”.
On to `C=C(C)[C@@H]1C[C@@H](OC=O)/C(C)=C/CCC2=C[C@@H]1OC2=O`, for which the “fibronectin reduction verdict (active/not active)” value in assay [1] is “inactive”. In addition, the “fibronectin reduction (active/not active)” value in assay [2] was “inactive”.
In the case of `C=C(C)[C@@H]1C/C=C(C)/C(=N\OC(C)=O)CCC2=C[C@@H]1OC2=O`, the “fibronectin reduction verdict (active/not active)” value in assay [1] was “inactive”. For the same compound, in assay [2], the “fibronectin reduction (active/not active)” value is “inactive”.
With `C=C(C)[C@@H]1C/C=C(\C)[C@H](OC(=O)c2cccs2)CCC2=C[C@@H]1OC2=O`, the “fibronectin reduction (active/not active)” value in assay [2] was “Active”.
Same read-out and setting: the value for `C=C(C)[C@@H]1C/C=C(\C)[C@H](OC)CCC2=C[C@@H]1OC2=O` was “Active”; that for `C=C(C)[C@@H]1C/C=C(\C)[C@H](N=[N+]=[N-])CCC2=C[C@@H]1OC2=O` was “Active”.
For the compound `O=C1CCC[C@@H]2[C@H]3CCC[N+]4([O-])CCC[C@@H](CN12)[C@@H]34` (stereo partly specified), the inhibition result in assay [3], in assay [4], in assay [5] and in assay [6] was “Active” in each case.
`C=C(C)[C@@H]1CC/C(C)=C/CC[C@@H](C(=O)OC)CC1=O`: the “fibronectin reduction verdict (active/not active)” value in assay [1] was “inactive”. Besides, the “fibronectin reduction (active/not active)” value in assay [2] was “inactive”.
Take `C=C(C)[C@@H]1C/C=C(\C)[C@H](OC(=O)c2ccc(C(F)(F)F)cc2)CCC2=C[C@@H]1OC2=O`: the “fibronectin reduction (active/not active)” value in assay [2] was “Active”.
Turning to `C=C(C)[C@@H]1C[C@@H](N2CCOCC2)/C(C)=C/CCC2=C[C@@H]1OC2=O`, the “fibronectin reduction verdict (active/not active)” value in assay [1] was “inactive”. The “fibronectin reduction (active/not active)” value in assay [2] is “inactive”.
`C=C(C)[C@@H]1C/C=C(\C)[C@H](O[N+](=O)[O-])CCC2=C[C@@H]1OC2=O`: the “fibronectin reduction (active/not active)” value in assay [2] is “Active”.
As for `C=C(C)[C@@H]1C/C=C(\C)[C@H](F)CCC2=C[C@@H]1OC2=O`, the “fibronectin reduction (active/not active)” value in assay [2] was “Active”.
`C=C(C)[C@@H]1CC/C(C)=C/CC[C@@H](C(=O)OCC)CC1=O`: in assay [1], the “fibronectin reduction verdict (active/not active)” value is “inactive”. Further, the “fibronectin reduction (active/not active)” value in assay [2] was “inactive”.
Take `C=C(C)[C@@H]1C/C=C(\C)[C@H](Cl)CCC2=C[C@@H]1OC2=O`: the “fibronectin reduction verdict (active/not active)” value in assay [1] is “Active”. The “fibronectin reduction (active/not active)” value in assay [2] is “Active”.
Turning to `C=C(C)[C@@H]1C[C@@H](OC)/C(C)=C/CCC2=C[C@@H]1OC2=O`, in assay [1], the “fibronectin reduction verdict (active/not active)” value was “inactive”. Also, the “fibronectin reduction (active/not active)” value in assay [2] was “inactive”.
`C=C(C)[C@@H]1C[C@@H](OC(C)C)/C(C)=C/CCC2=C[C@@H]1OC2=O`: the “fibronectin reduction verdict (active/not active)” value in assay [1] is “inactive”. Further, in assay [2], the “fibronectin reduction (active/not active)” value is “inactive”.
In the case of `C=C1CC[C@@H](C(=C)C)[C@@H]2C=C(CC[C@H]1F)C(=O)O2`, the “fibronectin reduction (active/not active)” value in assay [2] was “Active”.
For `C=C(C)[C@@H]1C[C@@H](OCC)/C(C)=C/CCC2=C[C@@H]1OC2=O`, in assay [1], the “fibronectin reduction verdict (active/not active)” value was “inactive”. For the same compound, the “fibronectin reduction (active/not active)” value in assay [2] is “inactive”.
Consider `C=C(C)[C@@H]1C/C=C(\C)[C@H](OC(=O)c2cc(C(F)(F)F)cc(C(F)(F)F)c2)CCC2=C[C@@H]1OC2=O`, for which the “fibronectin reduction verdict (active/not active)” value in assay [1] is “Active”. The “fibronectin reduction (active/not active)” value in assay [2] is “Active”.
